Screening results as filed in PubChem BioAssay.
Sampled rows, rich in hits. Any-hit rate of the full collection: about 0.7%.
Xi reactivation – activators of inactive X chromosome reactivation, primary screen, imaging, XiGFP fibroblasts, GFP high-content imaging, set 2 | hit rate 0.055% among 360,000 | activation, % at 7.58 µM | AID 743238, 2013 | XiGFP mouse fibroblasts, % GFP-positive cells imaging, 3 d; cells co-treated with 5-aza-dC sensitizer; scaled so ellipticine positive control = 100%;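 active = mean normalized replicate activation at least 10% and every replicate at or above 10%; inconclusive = only one of the two criteria met; inactive = mean below 10% and not all replicates reach 10%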;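 also: 0% = median of on-plate neutral control wells and 100% = ellipticine 6 µM median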
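Assay system: SV40-immortalized XiGFP fibroblast cells, line 68-5-11; buffer or medium: DMEM plus 5-aza-dC sensitizer; compound: one concentration, pinned; timing: compounds 3 days, fix/stain 15 min at room temperature; benchmarks: positive control ellipticine, 6 µM final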
Glyco luc inh – increase of ERlucT glycosylation luciferase signal, primary screen, N-linked glycosylation inhibitor project, D54 ERlucT cells, luminescence, set 2; hit rate 0.23% among 360,000; D54 ERlucT glycosylation luciferase reporter, 24 h; percent of 100 nM tunicamycin response; reporter increase, % at 12.5 µM;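 active = mean luciferase reporter signal, scaled so untreated is 0 and the glycosylation-blocking control 100, at or above a set limit in every replicate; inconclusive = mean reaches the limit but not every replicate does; inactive = mean below the limit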;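 also: luciferase carries N-glycosylation sites so blocking glycosylation raises the light; 0% = median of neutral control wells and 100% = median of 100 nM tunicamycin wells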
GC-A act – GC-A stimulated cGMP production enhancers – HEK293 GC-A cells, cGMP TR-FRET, EC30 ANP, primary screen. activation, % at 10 µM. AID 1671463, 2021. Atrial natriuretic peptide receptor 1 (Homo sapiens), P16066. hit rate 0.14% among 370,000. 0% at EC30 ANP, 100% saturating ANP; in the data active = activation above about 40%
Vif inh – HIV Vif self-association inhibitors, primary screen, imaging, HEK293T, single point | HEK293T cells, Vif self-association by quenched fluorescence, 24 h | inhibition, % at 7.49 µM | hit rate 0.35% among 340,000 | AID 602346, 2012; in the data active = inhibition above about 50%, passing the limit was not always enough; inconclusive = no clear call, values can overlap the other calls; inactive = below about 31%
CaV13 ICDI inh – Primary screen for inhibitors of IQ motif and Ca2+-dependent inactivation inhibitor domain binding in CACNA1D, Förster resonance energy transfer in living cells, …; HEK cells, CFP/YFP FRET ICDI-IQ, plate reader, 10 min; percent FRET-ratio fall versus neutral wells; inhibition, % at 12.3 µM; hit rate 0.098% among 340,000; AID 743397;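 active = mean replicate inhibition of at least 30% and at least 1% of replicates passing that level; inconclusive = only one of the two criteria is met; inactive = neither criterion is met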;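 also: 0% = median of the neutral control wells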
NPR2 activator – human GC-B receptor activators, primary screen, HEK293 GC-B cells, cGMP TR-FRET, EC30 CNP. Atrial natriuretic peptide receptor 2 (Homo sapiens), P20594. 0% at EC30 CNP, 100% saturating CNP. activation, % at 10 µM. hit rate 0.11% among 370,000. AID 1920062, 2024;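 active = activation at 10 µM reaching about 35% in either raw or pattern-adjusted values, limit read from the data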
An asterisk follows results filed as active; u = inconclusive; x = no result shown; + = active, no number.

SMILES	Xi reactivation	Glyco luc inh	GC-A act	Vif inh	CaV13 ICDI inh	NPR2 activator
COc1ccc2c3c(n(C)c2c1)[C@H](CO)N(CC1CC1)CC31CN(C(=O)Nc2c(C)noc2C)C1	0	x	x	x	x	x
CO[C@H]1CN(C)C(=O)c2cc(NS(=O)(=O)c3ccc(Cl)cc3)ccc2OC[C@H](C)N(C)C[C@@H]1C	0	x	x	x	x	x
COc1cc(-c2ccc3c(=O)c4ccccc4n(C)c3c2)cc(OC)c1OC	0	11	19	-2	-6	22
O=CNc1ccc2c3c(cccc13)-c1ccccc1-2	55*	1	25	56*	-12	-3
CC(=O)c1cccc(NC(=O)NC2CC3CCCC(C2)N3CC(C)C)c1 (stereo not drawn)	x	3	-1	54*	x	0
COc1cc(/C=C2/CCC/C(=C\c3cc(O)c(OC)c(Cl)c3)C2=O)cc(Cl)c1O	x	35*	-12	7	-7	-12
CCOC(=O)c1c(C)[nH]c(C(=O)OCC(=O)Nc2cc(C)ccc2OC)c1C	x	-1	2	-3	-4	1
O=C(O)C[C@@H]1C=C[C@@H](NC(=O)CCN2CCCCC2)[C@H](CO)O1	0	x	x	x	x	x
COc1cccc(CNc2ccc3c(c2)CCC3)c1	x	-7	4	60*	-6	-3
NCCOc1ccccc1OCCN	0	1	1	0	-7	-1
C[C@H](CO)N1C[C@H](C)[C@@H](CN(C)C)Oc2ccc(NC(=O)c3ccncc3)cc2CC1=O	-1	x	x	x	x	x
CC1(C)Cc2c(c(-c3ccco3)nc3sc4c(NCCN5CCOCC5)ncnc4c23)CO1	0	1	17	1	3	3
c1cncc(-c2nc(NCc3cccs3)c3ccccc3n2)c1	0	3	4	-2	8	8
O=C1OCC2=C1C(c1ccc(F)cc1)c1cc3c(cc1N2)OCO3 (stereo not drawn)	0	15	-2	33	-5	-7
CO[C@H]1CN(C)C(=O)c2ccc(NC(=O)Nc3c(C)noc3C)cc2OC[C@H](C)N(CC2CC2)C[C@@H]1C	0	x	x	x	x	x
Cc1noc(C)c1NC(=O)Nc1ccc2c(c1)C(=O)N([C@H](C)CO)C[C@H](C)[C@H](CN(C)S(=O)(=O)c1cn(C)cn1)OCCCC[C@H](C)O2	-1	x	x	x	x	x
O=c1[nH]c(=O)n([C@H]2C[C@H](O)[C@@H](CO)O2)cc1F	1	-2	-3	4	-4	-1
CN1CCN(C(=O)C[C@H]2C[C@H]3c4cc(NC(=O)Nc5ccccc5)ccc4O[C@H]3[C@@H](CO)O2)CC1	0	x	x	x	x	x
CCOc1ccccc1C1C2=C(COC2=O)Nc2cc3c(cc21)OCO3 (stereo not drawn)	1	15	-57	81*	-8	-26
CN(C)S(=O)(=O)c1ccc(C(=O)NC(=O)CSc2ccccc2)cc1	0	2	11	-2	-6	0
COc1ccc2nc(C)cc(NCc3ccc(F)cc3)c2c1	97*	2	-10	91*	-10	-10
O=C1NC(Cc2ccc(O)cc2)c2nc3ccc(F)cc3c(=O)n2-c2cc3ccccc3cc21 (stereo not drawn)	0	8	0	-1	-2	65*
O=C(c1ccc(F)cc1)N1CC(=O)N2[C@@H](CO)[C@@H](c3ccc(C#CC4CCCC4)cc3)[C@@H]2C1	0	x	x	x	x	x
CCc1nnc2n1N=C(c1ccc(OC)cc1)CS2	x	37*	0	-13	-4	1
CC(C)NC(=O)Nc1ccc2c(c1)C(=O)N([C@@H](C)CO)C[C@H](C)[C@@H](CN(C)C(=O)Nc1cccc3ccccc13)O2	0	x	x	x	x	x
SMILES	Xi reactivation	Glyco luc inh	GC-A act	Vif inh	CaV13 ICDI inh	NPR2 activator
COc1cccc2nc3c(C(=O)NCCN(C)C)cccc3cc12	0	49*	-7	-34	-28	-7
COc1ccc(OC)c(-c2nn(-c3ccccc3)cc2C(=O)NCC(c2ccco2)N2CCCC2)c1 (stereo not drawn)	0	-3	-5	54*	-2	-3
C[C@@H]1CN([C@@H](C)CO)S(=O)(=O)c2ccc(Br)cc2O[C@H]1CN(C)C(=O)c1cnccn1	0	x	x	x	x	x
COc1ccccc1C(=O)c1cc2ccc(O)cc2oc1=O	0	0	0	-3	144*	0
Cc1cccn2c(=O)c3cc(C(=O)NCc4ccc(F)cc4)c(=N)n(CCCN4CCOCC4)c3nc12	u	3	11	-4	116*	-7
O=C(NC1CCCC(C(F)(F)F)C1)c1ccc([N+](=O)[O-])o1 (stereo not drawn)	0	29*	-1	-2	-5	-4
C=CC[C@@H](CC(=O)N(CCO)Cc1ccccc1)C(=O)N[C@H](COC(=O)[C@@H](CC=C)Cc1ccc(F)cc1)C(C)(C)C	0	-3	-12	55*	-12	-9
CCS(=O)(=O)c1ncc(Cl)c(C(=O)Nc2ccc(S(=O)(=O)N3CCC(C)CC3)cc2)n1	0	-25	41*	19	-2	31
CCN(CC)C1=CC2=CC(=C(C#N)C#N)CCC2CC1 (stereo not drawn)	82*	3	-6	1	24	-1
CC(C)c1c(C(=O)Nc2ccccc2)c(-c2ccccc2)c(-c2ccc(F)cc2)n1CC[C@@H](O)C[C@@H](O)CC(=O)O	0	80*	0	5	-6	4
COc1cc(CNc2ncnc3c2ncn3[C@H]2CN(CCN3CCOCC3)C[C@@H](CO)O2)cc(OC)c1OC	0	1	6	70*	-9	1
CCCCCOc1ccc(Br)cc1/C(C)=N/NC1=NCCN1	x	-7	-34	75*	-5	-20
CCCNC(=O)N(C)C[C@H]1Oc2cc(-c3ccccc3F)ccc2S(=O)(=O)N([C@@H](C)CO)C[C@@H]1C	-1	x	x	x	x	x
COc1ccc2c3c([nH]c2c1)[C@H](CO)N(C(=O)c1ccncc1)CC31CN(C(=O)NC(C)C)C1	0	x	x	x	x	x
C[C@H]1CN([C@@H](C)CO)C(=O)Cc2cc(NS(=O)(=O)c3cccs3)ccc2O[C@@H]1CN(C)Cc1ccncc1	0	x	x	x	x	x
CCCn1c(SCC(=O)NNC(=O)c2ccc(C)cc2)nnc1C(C)C	0	2	3	55*	-3	3
C[C@@H]1CCCCO[C@H](CN(C)Cc2ccc(C(=O)O)cc2)[C@H](C)CN([C@@H](C)CO)C(=O)c2cc(NC(=O)NC3CCCCC3)ccc2O1	0	x	x	x	x	x
